Results of several laboratories.
Lines come from different studies, so protocols differ.
pH: 7.4

CCCCCc1cn([C@H]2[C@H]([C@H](O)[C@H](O)CO)OC(C(=O)O)=C[C@@H]2O)nn1
logD (shake flask; aqueous buffer; 2 h): -0.3

c1cc(-c2ccc3ncnc(Nc4ncco4)c3c2)cc(N2C[C@H]3C[C@@H]2CO3)c1
logD (shake flask; aqueous buffer): 3.5

CCCCCC(=O)N[C@H]1[C@H]([C@H](O)[C@H](O)CO)OC(C(=O)O)=C[C@@H]1O
logD (shake flask; aqueous buffer; 2 h): -0.92

CC1(C)NC(=O)N(c2ccc(F)c(C(F)(F)F)c2F)C1=O
chromatographic logD (HPLC): 2.7

O=c1c2cc(Cl)ccc2[nH]c(=S)n1Cc1cccnc1
logD (shake flask; aqueous buffer): 3.16

COc1cc(C(=O)c2nc(-c3cccc4[nH]ccc34)c[nH]2)cc(OC)c1OC
logD: 3.69

O=C1NC2(CCC2)C(=O)N1c1ccc(F)c(C(F)(F)F)c1
chromatographic logD (HPLC): 3

Cc1ccc2[nH]c(=S)n(Cc3cccnc3)c(=O)c2c1
logD (shake flask; aqueous buffer): 2.88
